Values joined by “and” are separate entries in the source; they are usually repeats but may differ in a detail not shown here. Equal entries are not always repeated.
Tested on: Fibroblast
Test: Multiplex assay against human fibroblast
Format: toxicity, cell-based
Outline: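 Live cells carried four stains from seeding: Hoechst33342, BioTracker Green Microtubule Cytoskeleton Dye, MitoTracker Red and Annexin V Alexa Fluor 680. They were imaged on a CQ1 microscope at 37°C and 5% CO2 after compound addition. Using CellPathfinder machine-learning gating, cells were split into Hoechst high-intensity objects or normal cells, normal cells into healthy, pyknosed or fragmented nuclei, and pyknosed cells into mitotic or apoptotic; tubulin, mitochondrial-mass and membrane-permeability phenotypes are per cents of healthy-nucleus cells.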

[1] = 12 h, 1 µM, compound concentration 1 uM
[2] = 12 h, 10 µM, compound concentration 10 uM
[3] = 24 h, 1 µM, compound concentration 1 uM
[4] = 24 h, 10 µM, compound concentration 10 uM
[5] = 48 h, 1 µM, compound concentration 1 uM
[6] = 48 h, 10 µM, compound concentration 10 uM

COCCNc1nc2ccc(C#CC3(O)CCCCC3)cc2n1-c1ccnc(N)n1
Population Apoptotic (%) [1]: 15.09% and 20.51%
Population Fragmented Nuclei (%) [1]: 19.05% and 7.25%
Population Healthy Nuclei (%) [1]: 44.9% and 73.91%
Population Hoechst High Intensity Objects (%) [1]: 0%
Population Membrane Permeable-Phenotype (%) [1]: 4.55% and 1.96%
Population Mitochondria Different-Phenotype (%) [1]: 9.09% and 12.42%
Population Mitotic Cells (%) [1]: 84.91% and 79.49%
Population Normal (%) [1]: 100%
Population Pyknosed Nuclei (%) [1]: 36.05% and 18.84%
Population Tubulin-Different-Phenotype (%) [1]: 18.18% and 27.45%
Total Cell Count [1]: 147 and 207
Population Apoptotic (%) [2]: 2.5% and 7.32%
Population Fragmented Nuclei (%) [2]: 15.71% and 12.57%
Population Healthy Nuclei (%) [2]: 46.19% and 64%
Population Hoechst High Intensity Objects (%) [2]: 0%
Population Membrane Permeable-Phenotype (%) [2]: 7.22% and 1.79%
Population Mitochondria Different-Phenotype (%) [2]: 27.84% and 21.43%
Population Mitotic Cells (%) [2]: 97.5% and 92.68%
Population Normal (%) [2]: 100%
Population Pyknosed Nuclei (%) [2]: 38.1% and 23.43%
Population Tubulin-Different-Phenotype (%) [2]: 56.7% and 54.46%
Total Cell Count [2]: 210 and 175
Population Apoptotic (%) [3]: 9.76% and 17.39%
Population Fragmented Nuclei (%) [3]: 9.09% and 9.43%
Population Healthy Nuclei (%) [3]: 62.24% and 79.72%
Population Hoechst High Intensity Objects (%) [3]: 0%
Population Membrane Permeable-Phenotype (%) [3]: 3.37% and 5.33%
Population Mitochondria Different-Phenotype (%) [3]: 11.24% and 10.06%
Population Mitotic Cells (%) [3]: 90.24% and 82.61%
Population Normal (%) [3]: 100%
Population Pyknosed Nuclei (%) [3]: 28.67% and 10.85%
Population Tubulin-Different-Phenotype (%) [3]: 19.1% and 25.44%
Total Cell Count [3]: 143 and 212
Population Apoptotic (%) [4]: 12.33% and 20.59%
Population Fragmented Nuclei (%) [4]: 14.35% and 10.86%
Population Healthy Nuclei (%) [4]: 51.85% and 69.71%
Population Hoechst High Intensity Objects (%) [4]: 0%
Population Membrane Permeable-Phenotype (%) [4]: 3.57% and 1.64%
Population Mitochondria Different-Phenotype (%) [4]: 25% and 18.03%
Population Mitotic Cells (%) [4]: 87.67% and 79.41%
Population Normal (%) [4]: 100%
Population Pyknosed Nuclei (%) [4]: 33.8% and 19.43%
Population Tubulin-Different-Phenotype (%) [4]: 66.96% and 65.57%
Total Cell Count [4]: 216 and 175
Population Apoptotic (%) [5]: 22.22% and 37.5%
Population Fragmented Nuclei (%) [5]: 10.74% and 6.49%
Population Healthy Nuclei (%) [5]: 77.18% and 86.58%
Population Hoechst High Intensity Objects (%) [5]: 0%
Population Membrane Permeable-Phenotype (%) [5]: 1.74% and 2.5%
Population Mitotic Cells (%) [5]: 77.78% and 62.5%
Population Normal (%) [5]: 100%
Population Pyknosed Nuclei (%) [5]: 12.08% and 6.93%
Population Tubulin-Different-Phenotype (%) [5]: 10.43% and 26.5%
Total Cell Count [5]: 149 and 231
Population Apoptotic (%) [6]: 11.43% and 24%
Population Fragmented Nuclei (%) [6]: 12.66% and 9.66%
Population Healthy Nuclei (%) [6]: 72.57% and 76.14%
Population Hoechst High Intensity Objects (%) [6]: 0%
Population Membrane Permeable-Phenotype (%) [6]: 2.91% and 5.97%
Population Mitochondria Different-Phenotype (%) [6]: 18.02% and 10.45%
Population Mitotic Cells (%) [6]: 88.57% and 76%
Population Normal (%) [6]: 100%
Population Pyknosed Nuclei (%) [6]: 14.77% and 14.2%
Population Tubulin-Different-Phenotype (%) [6]: 42.44% and 58.96%
Total Cell Count [6]: 237 and 176

CNc1nc(NCc2ncccn2)c2c(-c3ccc4ncccc4c3)c[nH]c2n1
Population Fragmented Nuclei (%) [1]: 13.9% and 7.14%
Population Healthy Nuclei (%) [1]: 54.01% and 75.6%
Population Hoechst High Intensity Objects (%) [1]: 0%
Population Membrane Permeable-Phenotype (%) [1]: 2.97% and 3.94%
Population Mitochondria Different-Phenotype (%) [1]: 7.92% and 10.24%
Population Mitotic Cells (%) [1]: 95% and 75.86%
Population Normal (%) [1]: 100%
Population Pyknosed Nuclei (%) [1]: 32.09% and 17.26%
Population Tubulin-Different-Phenotype (%) [1]: 11.88% and 22.83%
Total Cell Count [1]: 187 and 168
Population Apoptotic (%) [2]: 15.15% and 23.33%
Population Fragmented Nuclei (%) [2]: 8.7% and 4.55%
Population Healthy Nuclei (%) [2]: 70.81% and 81.82%
Population Hoechst High Intensity Objects (%) [2]: 0%
Population Membrane Permeable-Phenotype (%) [2]: 15.79% and 10%
Population Mitochondria Different-Phenotype (%) [2]: 16.67% and 13.89%
Population Mitotic Cells (%) [2]: 84.85% and 76.67%
Population Normal (%) [2]: 100%
Population Pyknosed Nuclei (%) [2]: 20.5% and 13.64%
Population Tubulin-Different-Phenotype (%) [2]: 33.33% and 51.67%
Total Cell Count [2]: 161 and 220
Population Fragmented Nuclei (%) [3]: 11.26% and 5.29%
Population Healthy Nuclei (%) [3]: 65.37% and 85.29%
Population Hoechst High Intensity Objects (%) [3]: 0%
Population Membrane Permeable-Phenotype (%) [3]: 1.99% and 6.21%
Population Mitochondria Different-Phenotype (%) [3]: 3.31% and 4.83%
Population Mitotic Cells (%) [3]: 98.15% and 87.5%
Population Normal (%) [3]: 100%
Population Pyknosed Nuclei (%) [3]: 23.38% and 9.41%
Population Tubulin-Different-Phenotype (%) [3]: 12.58% and 11.72%
Total Cell Count [3]: 231 and 170
Population Apoptotic (%) [4]: 23.08% and 26.09%
Population Fragmented Nuclei (%) [4]: 8.06% and 4.98%
Population Healthy Nuclei (%) [4]: 77.96% and 84.62%
Population Hoechst High Intensity Objects (%) [4]: 0%
Population Membrane Permeable-Phenotype (%) [4]: 2.76% and 4.28%
Population Mitochondria Different-Phenotype (%) [4]: 11.72% and 12.83%
Population Mitotic Cells (%) [4]: 76.92% and 73.91%
Population Normal (%) [4]: 100%
Population Pyknosed Nuclei (%) [4]: 13.98% and 10.41%
Population Tubulin-Different-Phenotype (%) [4]: 37.24% and 52.41%
Total Cell Count [4]: 186 and 221
Population Apoptotic (%) [5]: 11.76% and 6.67%
Population Fragmented Nuclei (%) [5]: 8.43% and 2.79%
Population Healthy Nuclei (%) [5]: 85.06% and 88.83%
Population Hoechst High Intensity Objects (%) [5]: 0%
Population Membrane Permeable-Phenotype (%) [5]: 1.35% and 4.4%
Population Mitochondria Different-Phenotype (%) [5]: 11.26% and 5.66%
Population Mitotic Cells (%) [5]: 88.24% and 93.33%
Population Normal (%) [5]: 100%
Population Pyknosed Nuclei (%) [5]: 6.51% and 8.38%
Total Cell Count [5]: 261 and 179
Population Apoptotic (%) [6]: 23.08% and 42.86%
Population Fragmented Nuclei (%) [6]: 11.86% and 6.28%
Population Healthy Nuclei (%) [6]: 81.44% and 90.58%
Population Hoechst High Intensity Objects (%) [6]: 0%
Population Membrane Permeable-Phenotype (%) [6]: 5.06% and 7.92%
Population Mitotic Cells (%) [6]: 76.92% and 57.14%
Population Normal (%) [6]: 100%
Population Pyknosed Nuclei (%) [6]: 6.7% and 3.14%
Population Tubulin-Different-Phenotype (%) [6]: 18.35% and 54.46%
Total Cell Count [6]: 194 and 223

Cl.Clc1cc2cc(c1)-c1cnn3ccc(nc13)NCCOCCO2
Population Apoptotic (%) [1]: 25.93% and 36.11%
Population Fragmented Nuclei (%) [1]: 12.14% and 4.56%
Population Healthy Nuclei (%) [1]: 61.65% and 80.5%
Population Hoechst High Intensity Objects (%) [1]: 0%
Population Membrane Permeable-Phenotype (%) [1]: 11.02% and 2.58%
Population Mitochondria Different-Phenotype (%) [1]: 4.72% and 10.82%
Population Mitotic Cells (%) [1]: 74.07% and 63.89%
Population Normal (%) [1]: 100%
Population Pyknosed Nuclei (%) [1]: 26.21% and 14.94%
Population Tubulin-Different-Phenotype (%) [1]: 11.02% and 23.2%
Total Cell Count [1]: 206 and 241
Population Apoptotic (%) [2]: 10.2% and 20.59%
Population Fragmented Nuclei (%) [2]: 10.65% and 5.56%
Population Healthy Nuclei (%) [2]: 66.67% and 78.7%
Population Hoechst High Intensity Objects (%) [2]: 0%
Population Membrane Permeable-Phenotype (%) [2]: 8.33% and 4.71%
Population Mitochondria Different-Phenotype (%) [2]: 12.5% and 18.82%
Population Mitotic Cells (%) [2]: 89.8% and 79.41%
Population Normal (%) [2]: 100%
Population Pyknosed Nuclei (%) [2]: 22.69% and 15.74%
Population Tubulin-Different-Phenotype (%) [2]: 22.22% and 26.47%
Total Cell Count [2]: 216
Population Apoptotic (%) [3]: 31.43% and 41.38%
Population Fragmented Nuclei (%) [3]: 12.22% and 6.72%
Population Healthy Nuclei (%) [3]: 71.95% and 82.46%
Population Hoechst High Intensity Objects (%) [3]: 0%
Population Membrane Permeable-Phenotype (%) [3]: 6.29% and 4.52%
Population Mitochondria Different-Phenotype (%) [3]: 3.14% and 6.33%
Population Mitotic Cells (%) [3]: 68.57% and 58.62%
Population Normal (%) [3]: 100%
Population Pyknosed Nuclei (%) [3]: 15.84% and 10.82%
Population Tubulin-Different-Phenotype (%) [3]: 15.09% and 21.72%
Total Cell Count [3]: 221 and 268
Population Fragmented Nuclei (%) [4]: 7.39% and 6.93%
Population Healthy Nuclei (%) [4]: 79.13% and 78.79%
Population Hoechst High Intensity Objects (%) [4]: 0%
Population Membrane Permeable-Phenotype (%) [4]: 3.3%
Population Mitochondria Different-Phenotype (%) [4]: 8.79% and 13.74%
Population Mitotic Cells (%) [4]: 90.32% and 69.7%
Population Normal (%) [4]: 100%
Population Pyknosed Nuclei (%) [4]: 13.48% and 14.29%
Population Tubulin-Different-Phenotype (%) [4]: 20.33% and 33.52%
Total Cell Count [4]: 230 and 231
Population Apoptotic (%) [5]: 31.03% and 50%
Population Fragmented Nuclei (%) [5]: 12.03% and 5.81%
Population Healthy Nuclei (%) [5]: 75.93% and 90.31%
Population Hoechst High Intensity Objects (%) [5]: 0%
Population Membrane Permeable-Phenotype (%) [5]: 3.28% and 3%
Population Mitotic Cells (%) [5]: 68.97% and 50%
Population Normal (%) [5]: 100%
Population Pyknosed Nuclei (%) [5]: 12.03% and 3.88%
Total Cell Count [5]: 241 and 258
Population Apoptotic (%) [6]: 16.67% and 38.89%
Population Fragmented Nuclei (%) [6]: 10.79% and 5.86%
Population Healthy Nuclei (%) [6]: 86.72% and 86.61%
Population Hoechst High Intensity Objects (%) [6]: 0%
Population Membrane Permeable-Phenotype (%) [6]: 1.91% and 6.76%
Population Mitochondria Different-Phenotype (%) [6]: 11% and 9.66%
Population Mitotic Cells (%) [6]: 83.33% and 61.11%
Population Normal (%) [6]: 100%
Population Pyknosed Nuclei (%) [6]: 2.49% and 7.53%
Population Tubulin-Different-Phenotype (%) [6]: 13.88% and 38.65%
Total Cell Count [6]: 241 and 239
